Compounds with a hit are over-represented: about 2.9% of the library has one in this group of screens.
TRPC4 act: activators of mouse TRPC4 channel, primary screen, Fluo4 calcium, HEK293 TRPC4beta/mu-opioid cells; Short transient receptor potential channel 4 (Mus musculus), Q9QUQ5; Fluo4 calcium fluorescence; hits give high values; 310,000 tested, 0.49% active; B-score at 10 µM;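 active means B-score above 5 SD of library B-scores, and initial fluorescence ratio not above library mean plus 5 SD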;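 further: positive B-score marks a calcium rise read as TRPC4 activation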
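Assay system: HEK293 stable line with TRPC4beta plus mu-opioid receptor. Times: dye 45 min RT, read 110 s. Measured by: kinetic Fluo4 calcium fluorescence. Measure: B score of integrated ratio. Controls: assay buffer as low control, maximal DAMGO as high control.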
TRPC4 potent: positive allosteric modulators of TRPC4, primary screen, cell-based, mouse TRPC4beta, HEK293 mu-opioid, Fluo-4 calcium | Short transient receptor potential channel 4 (Mus musculus), Q9QUQ5 | DAMGO EC20, Fluo-4 Ca2+ flux; hits give high values | B-score at 10 µM | 310,000 tested, 0.42% active | AID 2227, 2009;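 active means B-score of calcium response area above 5 SD of library B-scores, with initial fluorescence ratio within 5 SD of library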;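 further: B-score of integrated fluorescence ratio over time as area under calcium response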
Kir21 block: inhibitors of mouse Kir2.1 inward-rectifier potassium channel. HEK293-Kir2.1, FluxOR thallium flux fluorescence; hits give low values. B-score at 10 µM. 310,000 tested, 0.85% active. AID 1672, 2009;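 active means fluorescence ratio B-score at or below minus 3 SD of library scores, with starting-brightness B-score within 2 SD, cut at about -4.2 in these data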;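 further: channel flux triggered by added potassium and thallium sulfate stimulus; B-score of peak minus minimum fluorescence over baseline after thallium stimulus; more negative B-score means stronger Kir2.1 block with less thallium influx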
TRPC6 inhibitor: mouse TRPC6 channel inhibitors, primary screen, cell-based, HEK293, membrane potential dye; ACh-evoked depolarization; hits give low values; B-score at 10 µM; 310,000 tested, 1.1% active;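 active means B-score under library mean minus 3 SD, initial fluorescence not abnormally high, positive integrated signal ratio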;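 further: B-score derived from integrated fluorescence ratio over the kinetic read; more negative B-score means stronger inhibition of depolarization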
Target sequence (Q61143 whole entry, looked up): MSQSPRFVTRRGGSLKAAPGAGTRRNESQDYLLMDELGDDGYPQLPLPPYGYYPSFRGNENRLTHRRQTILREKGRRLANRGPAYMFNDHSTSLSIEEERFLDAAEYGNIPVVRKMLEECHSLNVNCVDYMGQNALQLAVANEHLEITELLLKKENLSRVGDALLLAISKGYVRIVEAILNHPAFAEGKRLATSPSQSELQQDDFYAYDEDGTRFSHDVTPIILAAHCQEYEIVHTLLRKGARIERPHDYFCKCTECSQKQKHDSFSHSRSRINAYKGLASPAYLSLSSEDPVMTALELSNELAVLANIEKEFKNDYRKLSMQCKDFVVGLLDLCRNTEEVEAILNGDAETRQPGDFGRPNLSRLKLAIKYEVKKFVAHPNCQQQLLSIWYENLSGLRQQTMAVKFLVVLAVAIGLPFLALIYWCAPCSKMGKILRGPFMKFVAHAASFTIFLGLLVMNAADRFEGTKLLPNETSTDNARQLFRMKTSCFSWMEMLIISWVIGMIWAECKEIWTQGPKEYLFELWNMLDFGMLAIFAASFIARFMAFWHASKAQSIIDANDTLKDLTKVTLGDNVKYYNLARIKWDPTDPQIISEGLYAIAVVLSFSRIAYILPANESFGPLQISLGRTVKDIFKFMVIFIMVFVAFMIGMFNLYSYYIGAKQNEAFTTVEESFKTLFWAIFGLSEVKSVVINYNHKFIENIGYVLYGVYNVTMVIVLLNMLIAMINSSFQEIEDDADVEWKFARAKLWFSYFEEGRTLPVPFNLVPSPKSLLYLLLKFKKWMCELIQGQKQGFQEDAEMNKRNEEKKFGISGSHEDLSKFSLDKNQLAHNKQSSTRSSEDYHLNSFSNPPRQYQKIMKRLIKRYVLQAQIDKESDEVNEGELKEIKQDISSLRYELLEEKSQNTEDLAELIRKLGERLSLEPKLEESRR
TRPC4 block: inhibitors of mouse TRPC4 channel, primary screen, Fluo4 calcium, HEK293 TRPC4beta/mu-opioid cells | DAMGO-evoked Fluo4 calcium flux; hits give low values | B-score at 10 µM | 300,000 tested, 0.39% active;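 active means B-score over 3 SD under the library average, no early fluorescence shift, positive overall ratio signal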
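Assay system: HEK293 cells with stable TRPC4beta plus mu-opioid receptor expression. Dosing: single dose. Measured by: Fluo4 Ca2+ flux fluorescence. Also added: DAMGO in two steps, submaximal then maximal. Read-out: B score from integrated Fluo4 fluorescence ratio.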
TRPC6 act: mouse TRPC6 channel activators, primary screen, cell-based, HEK293, membrane potential dye; Short transient receptor potential channel 6 (Mus musculus), Q61143; HEK293-TRPC6 membrane potential dye fluorescence; hits give high values; B-score at 10 µM; 310,000 tested, 0.13% active; AID 2550, 2010;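 active means B-score of the integrated fluorescence ratio above library mean plus 3 SD, and starting fluorescence ratio within library mean plus 5 SD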;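 further: higher score means more depolarization so channel activation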
TRPC4 sel inh 2: second check of whether TRPC6 inhibitors also affect mouse TRPC4. shares compounds with TRPC6 inhibitor. inhibition, % at 10 µM. HEK293 TRPC4/MOR, membrane potential dye fluorescence; channel activated by saturating DAMGO dose. 920 tested, 42% active;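 active means compounds whose fluorescence signal differed from control wells by over 3 SD, either direction, in both duplicate plates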
TRPC4 spec: mouse TRPC4 modulation by TRPC6 hits, confirmation, selectivity assay for TRPC6 inhibitor project, cell-based, HEK293 TRPC4/mu-opioid, membrane potential dye. shares compounds with TRPC6 inhibitor. 920 tested, 61% active. AID 2777, 2010. activity change, negative = inhibition, % at 10 µM. membrane potential fluorescence;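 active means rise or fall in signal beyond 3 SD of buffer-only wells in both replicate plates, either sign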;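 further: integrated kinetic ratio of fluorescence range over baseline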
HEK293 MPD ctr 2-1: nonspecific membrane potential effects, parental HEK293, confirmation, counter-screen for TRPC6 inhibitor project, cell-based, second counter screen; shares compounds with TRPC6 inhibitor; parental HEK293 membrane potential dye fluorescence; maximal acetylcholine challenge after compound addition; AID 2779, 2010; signal change vs control, % at 10 µM; 920 tested, 31% active;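 active means membrane potential signal moving either way by over 3 SD of the maximum-effect control, in both duplicate plates, meaning non-specific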
HEK293 MPD ctr-1: membrane potential modulation in parental HEK293, confirmation, counter-screen for TRPC6 inhibitor project, cell-based; 920 tested, 60% active; shares compounds with TRPC6 inhibitor; parental HEK293 membrane potential dye fluorescence; membrane potential signal change, % at 10 µM;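 active means membrane potential signal shifting up or down by more than 3 SD of buffer-only wells, on both duplicate plates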
HEK293 MPD ctr-2: parental HEK293 membrane potential modulation, confirmation, counter-screen for TRPC6 modulator project, cell-based; shares compounds with TRPC6 inhibitor; membrane potential dye fluorescence; membrane potential signal change, % at 10 µM; 2,400 tested, 51% active; AID 488924, 2010;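 active means membrane potential signal moves up or down beyond 5 SD from buffer-only wells, on both duplicate plates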
HEK293 MPD ctr 2-2: parental HEK293 nonspecific activity of TRPC6 modulators, second screen; AID 488926; 2,400 tested, 14% active; shares compounds with TRPC6 inhibitor; membrane potential dye fluorescence; after compound, maximal acetylcholine stimulation; inhibition, % at 10 µM;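 active means membrane potential signal drops by more than 5 SD from the mean control signal, in both duplicate plates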;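 further: plate controls were acetylcholine ECmax control wells for no effect and buffer only wells for full effect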
TRPC4/MOR mod: TRPC4 modulation by TRPC6 hit compounds, confirmation, selectivity assay for TRPC6 modulator project, cell-based, HEK293 TRPC4/mu-opioid, membrane potential dye, mouse; shares compounds with TRPC6 inhibitor; AID 488927, 2010; percent change from control (negative = decrease, positive = increase), % at 10 µM; membrane potential fluorescence; 2,400 tested, 69% active;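 active means membrane potential signal moved up or down beyond 5 SD of buffer control wells, in both duplicate plates, actives on both sides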;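 further: plate controls were assay buffer wells for no effect and DAMGO maximal-effect wells for full effect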
TRPC4/MOR inh 2: mouse TRPC4 off-target activity of TRPC6 modulators, second screen | HEK293 TRPC4/mu-opioid, membrane potential dye fluorescence; stimulated with maximal-effect DAMGO | inhibition, % at 10 µM | 2,400 tested, 55% active | shares compounds with TRPC6 inhibitor;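 active means drop in membrane potential signal beyond 5 SD of the control wells in both duplicate plates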;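 further: TRPC4 counter screen for TRPC6 hits run under conditions tuned for TRPC6 not TRPC4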
TRPC6 inh conf: mouse TRPC6 channel inhibitors, confirmation, HEK293 cells, membrane potential dye, duplicate. shares compounds with TRPC6 inhibitor. ACh-evoked depolarization. inhibition, % at 10 µM. 3,300 tested, 43% active;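 active means fluorescence ratio falls more than 5 SD below the full-stimulation control mean, in both duplicate runs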;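 further: integrated fluorescence ratio of peak minus minimum over baseline after agonist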
TRPC6 act confirm: mouse TRPC6 channel activators, confirmation, HEK293 cells, membrane potential dye, duplicate; 2,800 tested, 11% active; HEK293-TRPC6 membrane potential dye fluorescence, FDSS; activation, % at 10 µM; shares compounds with TRPC6 inhibitor;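 active means ratio signal rise beyond 5 SD above unstimulated control wells' mean, seen in both duplicate runs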;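 further: plate controls were buffer EC0 wells for no effect and acetylcholine ECmax response for full effect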
* hit, by the source's call; i = inactive; x = not tested or not shown.

SMILES	TRPC4 act	TRPC4 potent	Kir21 block	TRPC6 inhibitor	TRPC4 block	TRPC6 act	HEK293 MPD ctr-2	HEK293 MPD ctr 2-2	TRPC4/MOR mod	TRPC4/MOR inh 2	TRPC6 inh conf	TRPC6 act confirm	others
CCN(CC)CCCN(C(=O)c1ccc(F)cc1)c1nc(-c2ccc(OC)cc2)cs1	i	i	-1.2	-6.7*	i	i	x	x	x	x	73%*	i	TRPC4 sel inh 2=33%*;TRPC4 spec=i;HEK293 MPD ctr 2-1=i;HEK293 MPD ctr-1=i
O=C1C2CSCN2C(=O)CN1CCCN1CCN(C(c2ccccc2)c2ccccc2)CC1 (stereo unspecified)	i	i	-0.26	-5.3*	i	i	82%*	i	11%*	39%*	45%*	x
c1ccc(-c2n[nH]c3c2CCC3)cc1	i	i	-0.36	i	i	i	x	x	x	x	x	x
CCOc1ccc(NC(=O)c2c(NC(=O)CN3CCN(C)CC3)sc3c2CCC3)cc1	i	i	-1.9	-8.4*	i	i	x	x	x	x	75%*	i	TRPC4 sel inh 2=46%*;TRPC4 spec=-26%*;HEK293 MPD ctr 2-1=i;HEK293 MPD ctr-1=-409%*
O=C(Nc1ccccc1)C1CC(=O)N(Cc2ccccc2)C1 (stereo unspecified)	i	i	-0.34	i	i	i	x	x	x	x	x	x
COc1ccc(OCc2nc3ccccc3n2C(C)C)cc1	i	i	-1.1	i	i	i	x	x	x	x	x	x
COCCN(CCOC)c1nc(S(=O)(=O)c2ccc(C)cc2)c(Cl)s1	i	i	-1.2	-5.4*	i	i	106%*	i	24%*	i	i	x
C=CCNc1nnc(SCC(=O)N2CCC(C(N)=O)CC2)s1	i	i	2.8	i	i	i	x	x	x	x	x	x
NC(=O)COC(=O)c1c2c(nc3ccccc13)CCC2	i	i	0.25	i	i	i	x	x	x	x	x	x
CCOc1cc(CNCCSc2nnnn2C)cc(Br)c1OCc1ccccc1	i	i	-1.7	i	i	i	x	x	x	x	x	x
Cc1nn(Cc2noc(C(=O)NC3CCC(C)CC3)n2)c(C)c1Br (stereo unspecified)	i	i	-0.74	i	i	i	x	x	x	x	x	x
COc1ccc(-n2nc(C(N)=O)nc2-c2ccccc2)cc1	i	i	0.43	-5.8*	i	i	i	i	i	i	48%*	x
Cn1c(SCC(=O)Nc2sc3c(c2C#N)CCC3)nnc1C1COc2ccccc2O1 (stereo unspecified)	i	i	-0.35	-11*	i	i	x	x	x	x	63%*	x	TRPC4 sel inh 2=i;TRPC4 spec=i;HEK293 MPD ctr 2-1=i;HEK293 MPD ctr-1=i
Nc1ccc(C23CC4CC(CC(CO)(C4)C2)C3)cc1	i	i	-0.02	i	i	i	x	x	x	x	x	x
COc1ccc(OC)c(CCNC(=O)CCn2nc(C)c3c(C)n(-c4ccccc4)nc3c2=O)c1	i	i	0.16	i	i	i	x	x	x	x	x	x
Cc1ccccc1OCC(=O)NCCC1=CCCCC1	i	i	-5.4*	-5.7*	i	i	i	i	14%*	i	i	i
CCN(CC)CCCNc1cc(C)nc2cc(-c3cccs3)nn12	i	i	1.6	-7.5*	i	i	-416%*	i	-62%*	52%*	44%*	i
S=C(NCCc1ccccn1)Nc1ccccc1	i	i	0.64	i	i	i	x	x	x	x	x	x
Cc1ccc2nc3c(cc(C(=O)NCCN4CCOCC4)c(=N)n3CCCN3CCOCC3)c(=O)n2c1	i	i	1.3	-7.5*	i	i	x	x	x	x	83%*	x	TRPC4 sel inh 2=72%*;TRPC4 spec=i;HEK293 MPD ctr 2-1=-174%*;HEK293 MPD ctr-1=i
Cc1ccc(S(=O)(=O)Nc2ccc(NC(=O)CN3CCCCC3)cc2)cc1	i	i	-0.48	-6.8*	i	13*	i	i	8.5%*	i	83%*	118%*
CC(C)=CCc1c(O)cc2c(c1O)C(=O)CC(c1ccccc1)O2 (stereo unspecified)	i	i	0.33	i	i	i	x	x	x	x	x	x
CCCN1C2CCCC1CC(NC(=O)Nc1cccc(C(C)=O)c1)C2 (stereo unspecified)	i	i	-0.43	-6.1*	i	i	i	i	i	i	i	x

High-throughput results (PubChem BioAssay)
